# Assay outcomes (PubChem BioAssay)
# PfGluPho inh = PfG6PD (Plasmodium falciparum) enzyme inhibition | inhibition, % at 20 µM | PfGluPho enzyme, NADPH resazurin-diaphorase fluorescence | 350,000 compounds, 0.78% hits;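 active = inhibition reaching at least a set limit at 20 µM in the primary screen, cut at about 59% in these data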;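 note: 0% = DMSO wells with substrate and 100% = DMSO wells lacking glucose-6-phosphate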
# Diaphorase inh = inhibits diaphorase or chemically oxidizes, flagging diaphorase assay artifacts | diaphorase resazurin-to-resorufin fluorescence, NADH, 16 min; bacterial (C. kluyveri) enzyme, not human | inhibition, % at 20 µM | 190,000 compounds, 0.69% hits;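 active = primary screen inhibition at 20 µM above a set limit, cut at about 50% in these data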;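 note: plate controls were DMSO with full reaction for no effect and wells lacking NADH for full effect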
#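 System: Bacterial diaphorase enzyme (C. kluyveri) | Incubation: 16-min room-temperature incubation before reading | Benchmarks: No-NADH positive control and DMSO neutral control | Measured by: Resorufin fluorescence 544/590 nm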
# G6PDH CS = L. mesenteroides G6PDH inhibition counter-screen; Purified L. mesenteroides G6PDH, diaphorase/resazurin coupled fluorescence, 45 min; AID 1020; inhibition, % at 5 µM; 200,000 compounds, 0.12% hits; in the data active = inhibition above about 50%
# HKDC1 inhibitor = HKDC1 (human) hexokinase inhibition; recombinant HKDC1, G6PDH/diaphorase resazurin coupled fluorescence; inhibition, % at 20 µM; 340,000 compounds, 0.16% hits;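 active = inhibition above about 35% when tested at 20 µM, limit read from the data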;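 note: plate controls were DMSO wells with enzyme for no effect and DMSO wells lacking enzyme for full effect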
# Target sequence (Q2TB90 whole entry, looked up): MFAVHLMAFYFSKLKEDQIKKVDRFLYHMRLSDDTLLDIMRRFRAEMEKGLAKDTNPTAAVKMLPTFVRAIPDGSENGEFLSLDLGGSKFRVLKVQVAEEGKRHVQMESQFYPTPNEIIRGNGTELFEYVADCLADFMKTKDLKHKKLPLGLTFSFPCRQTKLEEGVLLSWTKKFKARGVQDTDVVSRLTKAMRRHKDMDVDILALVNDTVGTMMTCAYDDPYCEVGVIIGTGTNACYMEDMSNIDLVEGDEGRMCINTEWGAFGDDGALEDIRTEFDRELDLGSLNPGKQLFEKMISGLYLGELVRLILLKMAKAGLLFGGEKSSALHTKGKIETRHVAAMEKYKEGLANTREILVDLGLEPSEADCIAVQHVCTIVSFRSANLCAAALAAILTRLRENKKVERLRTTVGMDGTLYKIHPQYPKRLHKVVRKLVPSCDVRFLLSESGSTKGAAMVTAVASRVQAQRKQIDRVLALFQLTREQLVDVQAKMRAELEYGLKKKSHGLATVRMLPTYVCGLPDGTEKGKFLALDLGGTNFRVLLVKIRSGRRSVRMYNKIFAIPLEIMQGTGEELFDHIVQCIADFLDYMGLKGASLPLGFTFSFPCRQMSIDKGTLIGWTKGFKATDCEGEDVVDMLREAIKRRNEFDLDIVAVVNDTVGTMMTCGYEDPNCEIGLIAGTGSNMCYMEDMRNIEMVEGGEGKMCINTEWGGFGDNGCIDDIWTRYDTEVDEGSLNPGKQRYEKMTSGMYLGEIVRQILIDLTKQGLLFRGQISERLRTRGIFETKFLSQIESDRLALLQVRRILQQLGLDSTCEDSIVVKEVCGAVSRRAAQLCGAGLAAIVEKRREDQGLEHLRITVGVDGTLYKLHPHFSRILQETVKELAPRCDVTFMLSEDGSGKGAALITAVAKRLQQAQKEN
#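 Assay system: recombinant HKDC1 hexokinase; detection: coupled resazurin fluorescence, excitation 525 nm, emission 613 nm; benchmarks: DMSO-plus-enzyme-mix negative control, buffer-substituted positive control; compound dosing: single 20 µM dose; schedule: 90 min at room temperature in dark; also added: glucose plus 1 mM ATP as hexokinase substrates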
# Diaph act CS = diaphorase activation or chemical reduction counter-screen. Diaphorase/resazurin coupled assay, resorufin fluorescence, 16 min; stronger effect = higher value; 1 = vehicle wells, 0 = NADH-free wells. activation factor at 20 µM. 190,000 compounds, 0.005% hits;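 active = diaphorase activity raised at least twofold by the compound at 20 µM; inactive = activation factor below 2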
#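 Material: Purified diaphorase enzyme from Clostridium kluyveri | Buffer or medium: 50 mM HEPES pH 7.4 with 4.542 mM MgCl2, 0.005% Tween 20 | Times: 16 min enzyme reaction, ambient temperature | Signal: Red resorufin fluorescence at 544/590 nm excitation/emission | Measure: Increased resorufin signal from activators or reducing compounds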
# PfG6PD confirm = PfG6PD inhibition, single-dose confirmed; shares compounds with PfGluPho inh; recombinant PfGluPho, NADPH-diaphorase-resazurin fluorescence; inhibition, % at 20 µM; 2,400 compounds, 34% hits;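 active = inhibition of at least 50% at 20 µM in any single replicate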;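 note: 0% = DMSO with substrate and 100% = DMSO lacking glucose-6-phosphate substrate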
# Diaphorase 10uM = inhibits diaphorase or oxidizes, flagging false PfG6PD hits; 820 compounds, 39% hits; diaphorase-coupled resazurin reduction, fluorescence, NADPH 10 uM; inhibition, % at 20 µM; shares compounds with PfGluPho inh;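 active = average inhibition reaching 50% or more with the compound at 20 µM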;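 note: resorufin red fluorescence formed as diaphorase reduces resazurin using NADPH; 0% = DMSO with enzyme and 100% = DMSO without enzyme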
# Diaph ctr 30uM = counter-screen for P. falciparum G6PD inhibitors: diaphorase inhibitors, oxidizers. 820 compounds, 29% hits. Diaphorase/resazurin coupled assay, resorufin fluorescence, 30 uM NADPH. shares compounds with PfGluPho inh. inhibition, % at 20 µM;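 active = inhibition averaging 50% or more, tested at 20 µM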;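 note: 0% = DMSO with enzyme and 100% = DMSO wells lacking diaphorase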
# Active calls of the source: *; / = no result shown. An excerpt weighted towards active compounds, which were near 1.3% of everything screened.
SMILES,PfGluPho inh,Diaphorase inh,G6PDH CS,HKDC1 inhibitor,Diaph act CS,PfG6PD confirm,others
O=C(CC(=O)N/N=C/c1ccc(Cl)cc1Cl)NCc1ccccc1,28.3,4.8,6.4,-3.8,1,/,
CN(C)c1ccc(/C=C/c2ccc3c4ccccc4ccc3[n+]2-c2ccccc2)cc1,65.6*,68.1*,-12.9,26.2,0.3,68.4*,Diaphorase 10uM=-16.0;Diaph ctr 30uM=-3.7
Cc1nc(SCCc2nc3ccccc3[nH]2)c2oc3ccccc3c2n1,25.7,/,/,0.9,/,/,
CCOC(=O)c1sc(N)c(C(=O)Nc2ccccc2)c1C,63.5*,19.1,8.0,-10.4,0.8,15.5,
CC1CCCCC1N(C)C1CCN(C(=O)CNC(=O)/C=C/c2cccc(Cl)c2)CC1 (stereo not drawn),-3.4,/,/,-4.7,/,/,
O=C1OC2(c3ccccc31)c1ccccc1-c1ccccc12,84.1*,/,/,3.3,/,31.2,
CCCc1nc(SCC(=O)c2ccccc2)c2c(=O)n(C)c(=O)n(C)c2n1,71.1*,13.7,-42.9,-0.4,0.9,24.1,
Oc1c(I)cc(I)c2cccnc12,65.2*,24.2,22.7,-11.2,0.8,5.0,
Cc1ccc(/C=C/C(=O)NCC2COc3ccccc3O2)o1 (stereo not drawn),63.1*,11.2,4.3,-6.7,0.9,47.8*,Diaphorase 10uM=5.4;Diaph ctr 30uM=-7.9
CCN1CCCC1CNC(=O)c1ccc2c(c1)NC(=O)/C(=C\c1ccc(C)cc1)S2 (stereo not drawn),117.3*,/,/,2.0,/,104.5*,Diaphorase 10uM=-11.6;Diaph ctr 30uM=-3.3
CCOc1ccc(N(C)c2ccc(/C=C3/SC(=S)NC3=O)cc2)cc1,-18.2,/,/,1.3,/,/,
O=C(CN1CCN(c2ccc(O)cc2)CC1)Nc1ccc2c(c1)OCCCO2,78.9*,/,/,0.7,/,27.2,
Cc1ccc(NC2Sc3ccccc3NC2=O)cc1Cl (stereo not drawn),82.3*,/,/,-5.3,/,-6.0,
COc1ccc(Nc2ccc(OC)cc2)cc1,63.8*,/,/,8.7,/,25.2,
CC(C)(C)c1cc(C(=S)N2CCN(CCO)CC2)cc(C(C)(C)C)c1O,60.0*,-0.1,29.9,-7.6,1,10.6,
O=S(=O)(Nc1ccccc1N1CCOCC1)c1ccc(Cl)cc1,70.0*,/,/,6.0,/,41.8,
O=C(CCCOc1ccc(Cl)cc1Cl)N/N=C/c1cccc([N+](=O)[O-])c1,112.4*,7.5,-6.5,17.4,0.9,69.3*,Diaphorase 10uM=58.9*;Diaph ctr 30uM=48.0
CCOC(=O)C1=C(CC)Nc2ccccc2N=C1NC(=O)c1ccc(OC)c(S(=O)(=O)N2CCOCC2)c1,-1.2,/,/,-5.0,/,/,
Cc1cccc(NC(=O)c2cc3ccccc3o2)c1,65.0*,3.2,-1.3,-9.6,1,14.2,
CCN1/C(=C/C=C/C=C/C=C/c2sc3ccccc3[n+]2CC)Sc2ccccc21,64.4*,/,/,25.2,/,96.2*,Diaphorase 10uM=33.5;Diaph ctr 30uM=33.1
Cc1ccc(C2=CSC3=NCCN23)c(C)c1,62.5*,2.5,2.7,-6.2,1,24.1,
O=C1NC(=S)S/C1=C/c1ccc(N2CCOCC2)o1,12.3,24.5,12.0,-2.7,0.8,/,
CCOC(=O)c1sc(=S)n(-c2ccc(C)cc2)c1N,67.4*,4.2,9.8,-4.7,1,31.5,
O=C(O)c1cccc(NC(=S)N/N=C/c2cccc(O)c2)c1,-3.7,-5.1,-2.3,-7.4,1.1,/,
O=C1/C(=C/Nc2ccc3c(c2)OCO3)CCc2ccccc21,88.0*,74.8*,53.1*,34.6,0.3,40.9,
SMILES,PfGluPho inh,Diaphorase inh,G6PDH CS,HKDC1 inhibitor,Diaph act CS,PfG6PD confirm,others
COc1ccc(C(C#N)=C2C=CC(=NO)C=C2)cc1,61.0*,/,/,12.5,/,-9.8,
Cc1ccc(CSc2nnc(-c3ccc4c(c3)OCO4)o2)cc1,2.3,21.4,1.7,8.3,0.8,/,
CSCCC(NC(=O)c1ccc(Cl)cc1Cl)C(=O)NCC(c1cccs1)N(C)C (stereo not drawn),1.2,/,/,-6.5,/,/,
CCCCCn1c(N2CCC(Cc3ccccc3)CC2)nc2c1c(=O)[nH]c(=O)n2C,65.9*,/,/,4.0,/,-11.7,
O=C1Nc2cc(S(=O)(=O)N3CCCC3)ccc2N2CCCC12 (stereo not drawn),-5.2,-3.5,10.1,3.2,1,/,
O=C(NC1CC1)c1cc(=S)[nH]c2ccccc12,59.7*,/,/,-8.4,/,9.5,
CCOC(=O)c1ccc(NC(=O)c2cc3ccccc3o2)cc1,67.2*,11.6,6.5,-1.0,0.9,-15.6,
O=C(NNC(=O)c1ccccc1OCc1ccccc1)c1ccccc1O,89.5*,/,/,-5.8,/,68.6*,Diaphorase 10uM=55.9*;Diaph ctr 30uM=55.9*
CCn1c2ccccc2c2cc(NC(=O)N3CCCCC3)ccc21,0.0,/,/,/,/,/,
O=C1CSC(=S)N1N=Cc1ccc2c(c1)OCO2,7.4,/,/,0.5,/,/,
N#Cc1cc2ccc(N3CCOCC3)cc2cc1C#N,63.4*,15.5,47.6,19.6,0.8,28.6,
COc1cc(/C=N/NC(=O)C(N)=O)cc(OC)c1O,2.9,-1.1,-2.0,-2.0,1,/,
CCOc1cc(/C=N/O)cc(Br)c1OCc1ccc(Cl)cc1,76.3*,17.6,4.2,-3.1,0.8,3.8,
NCCNc1ccc(C(=O)N2c3ccccc3Sc3ccccc32)cc1[N+](=O)[O-],69.3*,/,/,6.0,/,91.8*,Diaphorase 10uM=16.8;Diaph ctr 30uM=13.8
Cc1ccc(C(C)C)cc1-n1nnc(-c2cccc(Cc3ccc4ccccc4c3)c2)c1C(C)O (stereo not drawn),-7.1,/,/,/,/,/,
Cc1ccc(N(C)C(=O)CN(C)S(=O)(=O)c2ccc3c(c2)n(C)c(=O)c(=O)n3C)cc1,3.1,/,/,-2.9,/,/,
Cc1ccc(-n2c(C)nnc2SCC(=O)NC2CCCC2)cc1,14.9,/,/,-6.0,/,/,
CCOc1ccc2c(c1)n([O-])c1c([n+]2=O)CCCC1,98.6*,41.8,9.1,7.4,0.6,3.9,
O=S(=O)(Nc1ccccc1N1CCCCC1)c1ccc(F)cc1,68.7*,/,/,2.0,/,6.8,
Cc1ccc(/C=C/C(=O)Nc2ccc(S(N)(=O)=O)cc2)o1,43.5,2.6,0.8,-3.1,1,/,
CCOC(=O)c1sc(=S)n(-c2ccc(F)c(F)c2)c1N,49.9,-3.7,0.2,-10.4,1,/,
CCOC(=O)c1sc(N)c(C(=O)OCC)c1C,13.5,/,/,9.4,/,/,
O=S(=O)(Cc1cccc(F)c1)c1c[nH]c2ccccc12,85.9*,23.0,16.9,1.5,0.8,40.8,
S=c1[nH]nc(-c2ccco2)n1/N=C/c1ccccn1,/,29.4,-0.7,/,0.7,/,
Cc1cc(C)n2c(=O)[nH]nc2c1,-6.2,/,/,3.3,/,/,
